Structures can show the parent of a compound that is named as a salt.
Experiments:
[1] = target: T1, Sodium-dependent dopamine transporter (Rattus norvegicus, UniProt P23977); experiment: Displacement of [3H]WIN-35428 from DAT in Sprague-Dawley rat striatum
[2] = target: Norepinephrine transporter (Rattus norvegicus, UniProt Q9WTR4); experiment: Displacement of [3H]nisoxetine from NET in Sprague-Dawley rat cortical tissue
[3] = target: Sodium-dependent serotonin transporter (Rattus norvegicus, UniProt P31652); experiment: Displacement of [3H]citalopram from 5HTT in Sprague-Dawley rat cerebrum
How it was run: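 Rat cortical P2 fraction in 25 mM sodium phosphate, pH 7.7 at 0 °C; 2 nM [3H]citalopram, 3 h at 0 °C; filtration. Nonspecific binding with 1 µM clomipramine. Compounds in water, dilute DMSO or methanol (≤0.3% solvent). Data corrected for filter binding; IC50 by nonlinear regression, Ki by Cheng-Prusoff.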

[4] = target: T1, Sodium-dependent dopamine transporter; experiment: Inhibition of [3H]DA uptake at DAT in Sprague-Dawley rat striatum
How it was run: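 Uptake of [3H]dopamine into the S1 fraction of rat striatal homogenate; IC50 from curves fit by nonlinear regression.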

[5] = target: Monoamine transporters; serotonin & dopamine (Rattus norvegicus) (UniProt P31652+P23977); experiment: Selectivity for rat DAT over rat 5HTT; type: protein assay
[6] = target: Monoamine transporters; Norepininephrine & dopamine (Rattus norvegicus) (UniProt P23977+Q9WTR4); experiment: Selectivity for rat DAT over rat NET; type: protein assay
[7] = target: Monoamine transporters; Norepinephrine & serotonin (Rattus norvegicus) (UniProt P31652+Q9WTR4); experiment: Selectivity for rat NET over rat 5HTT; type: protein assay
[8] = target: Norepinephrine transporter (Rattus norvegicus) (UniProt Q9WTR4); experiment: Displacement of [3H]nisoxetine from NET in Sprague-Dawley rat cortical tissue at 5 uM
[9] = target: Sodium-dependent serotonin transporter (Rattus norvegicus) (UniProt P31652); experiment: Displacement of [3H]citalopram from 5HTT in Sprague-Dawley rat cerebrum at 10 uM
[10] = target: Norepinephrine transporter (Rattus norvegicus) (UniProt Q9WTR4); experiment: Displacement of [3H]nisoxetine from NET in Sprague-Dawley rat cortical tissue at 10 uM

Chain of Sodium-dependent serotonin transporter (P31652 whole entry): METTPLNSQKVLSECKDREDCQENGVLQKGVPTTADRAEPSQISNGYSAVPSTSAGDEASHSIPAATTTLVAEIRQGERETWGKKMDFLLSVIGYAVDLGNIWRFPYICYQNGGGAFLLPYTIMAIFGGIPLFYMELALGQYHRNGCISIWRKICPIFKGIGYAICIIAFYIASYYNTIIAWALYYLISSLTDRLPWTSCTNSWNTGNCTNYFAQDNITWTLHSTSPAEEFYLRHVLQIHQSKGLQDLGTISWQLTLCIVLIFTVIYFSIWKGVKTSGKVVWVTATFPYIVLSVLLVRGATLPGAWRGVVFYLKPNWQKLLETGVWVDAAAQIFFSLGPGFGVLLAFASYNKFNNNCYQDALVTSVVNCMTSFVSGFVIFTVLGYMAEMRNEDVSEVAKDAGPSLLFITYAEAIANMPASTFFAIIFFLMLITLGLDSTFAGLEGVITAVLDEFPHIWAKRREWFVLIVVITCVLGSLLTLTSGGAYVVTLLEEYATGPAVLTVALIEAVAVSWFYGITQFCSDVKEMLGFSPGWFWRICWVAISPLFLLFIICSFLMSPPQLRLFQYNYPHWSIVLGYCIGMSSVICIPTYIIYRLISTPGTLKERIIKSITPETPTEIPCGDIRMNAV
Chain of Sodium-dependent serotonin transporter (Rattus norvegicus) (P31652 whole entry): as above
Chain of Monoamine transporters; serotonin & dopamine (Rattus norvegicus) (P23977 whole entry, looked up): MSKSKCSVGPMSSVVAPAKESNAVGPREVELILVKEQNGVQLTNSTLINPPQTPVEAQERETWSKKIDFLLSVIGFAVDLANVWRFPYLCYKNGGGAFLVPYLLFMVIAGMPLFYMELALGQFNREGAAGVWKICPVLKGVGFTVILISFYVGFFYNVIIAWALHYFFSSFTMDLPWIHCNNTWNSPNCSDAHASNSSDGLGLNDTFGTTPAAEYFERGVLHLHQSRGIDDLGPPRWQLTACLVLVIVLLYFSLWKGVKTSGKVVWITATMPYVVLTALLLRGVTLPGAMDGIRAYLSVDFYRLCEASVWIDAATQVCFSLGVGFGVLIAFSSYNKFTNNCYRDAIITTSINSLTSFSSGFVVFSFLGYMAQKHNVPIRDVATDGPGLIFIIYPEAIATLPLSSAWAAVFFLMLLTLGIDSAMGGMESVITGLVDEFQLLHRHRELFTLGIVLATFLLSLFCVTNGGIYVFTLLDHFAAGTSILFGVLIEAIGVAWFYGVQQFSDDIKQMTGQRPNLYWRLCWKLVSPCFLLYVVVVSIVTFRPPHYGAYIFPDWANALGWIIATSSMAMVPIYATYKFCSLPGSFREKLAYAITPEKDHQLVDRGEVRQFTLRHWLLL
Chain of Monoamine transporters; serotonin & dopamine (Rattus norvegicus) (P31652 whole entry, looked up): as the sequence (P31652 whole entry) above
T1 sequence (P23977 whole entry): as the sequence (P23977 whole entry, looked up) above
Chain of Norepinephrine transporter (Rattus norvegicus) (Q9WTR4 as listed by the source): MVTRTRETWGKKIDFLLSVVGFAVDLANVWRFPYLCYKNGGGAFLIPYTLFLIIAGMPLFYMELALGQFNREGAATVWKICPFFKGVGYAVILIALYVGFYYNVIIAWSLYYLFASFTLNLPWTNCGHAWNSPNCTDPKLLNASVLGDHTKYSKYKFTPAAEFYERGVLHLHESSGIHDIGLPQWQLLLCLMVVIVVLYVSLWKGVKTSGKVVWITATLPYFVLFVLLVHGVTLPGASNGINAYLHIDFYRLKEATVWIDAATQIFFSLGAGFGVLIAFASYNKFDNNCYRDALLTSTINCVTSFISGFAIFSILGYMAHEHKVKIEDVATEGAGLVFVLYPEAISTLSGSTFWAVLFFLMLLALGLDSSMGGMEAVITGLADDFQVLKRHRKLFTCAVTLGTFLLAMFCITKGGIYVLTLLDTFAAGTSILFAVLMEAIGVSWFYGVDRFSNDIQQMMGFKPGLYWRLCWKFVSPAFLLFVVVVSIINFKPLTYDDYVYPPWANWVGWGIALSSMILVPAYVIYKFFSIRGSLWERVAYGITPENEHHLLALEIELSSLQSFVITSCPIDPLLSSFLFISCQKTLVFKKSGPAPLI
Chain of Norepinephrine transporter (Q9WTR4 whole entry): as the sequence (Q9WTR4 as listed by the source) above

SMILES	Ki [1]	Ki [2]	Ki [3]	IC50 [4]	Selectivity ratio [5]	Selectivity ratio [6]	Selectivity ratio [7]	inhibition [8]	inhibition [9]	inhibition [10]
C[C@@H]1C[C@H](c2ccccc2)[C@H]2CCCCN2C1	119 nM	76 nM	243 nM	248 nM	2	0.64	3.2			
CO[C@@H]1CCN2CCCC[C@@H]2[C@H]1c1ccccc1	570 nM	2040 nM		1850 nM	> 18	3.6	> 4.9	64%	14%	
COC[C@H](c1ccccc1)[C@H]1CCCCN1 (relative stereo)	89.9 nM			281 nM	110				47.8%	
C[C@H]1C[C@H](c2ccccc2)[C@H]2CCCCN2C1	178 nM	694 nM	427 nM	368 nM	2.4	3.9	0.62			
c1ccc(C2CCCNC2)cc1 (stereo not given)	4560 nM	534 nM		1060 nM	2.2	0.12	19		53%	
CC[C@@H]1CCN2CCCC[C@@H]2[C@H]1c1ccc(Cl)c(Cl)c1	3.44 nM	102 nM	286 nM		83	30	2.8			
COC(=O)[C@H](c1ccc(Cl)c(Cl)c1)[C@H]1CCCCN1	4.76 nM		667 nM	7 nM	140					
CC[C@H]1CCN2CCCC[C@@H]2[C@H]1c1ccccc1	5.51 nM	60.8 nM	3550 nM		640	11	58		86%	
O[C@@H]1CCN2CCCC[C@@H]2[C@H]1c1ccccc1	6250 nM			10700 nM	> 1.6	> 0.8		23.7%	1%	
COC(=O)[C@@H](c1ccc(Cl)c(Cl)c1)[C@H]1CCCCN1 (relative stereo)	363 nM		2570 nM	317 nM	7.1					
COC(=O)[C@H](c1ccccc1)[C@H]1CCCCN1 [DEXMETHYLPHENIDATE HYDROCHLORIDE]		270 nM							14%	
O[C@H]1CCN2CCCC[C@@H]2[C@H]1c1ccccc1	108 nM	351 nM		680 nM	> 93	3.3	> 28		12%	
O[C@@H]1CCN2CCCC[C@@H]2[C@H]1c1ccc(Cl)c(Cl)c1	35.7 nM	367 nM	2050 nM		57	10	5.6			
CO[C@H]1CCN2CCCC[C@@H]2[C@H]1c1ccccc1	10.8 nM	63.7 nM	2070 nM	61 nM	190	5.9	32		73%	
CC[C@H]1CCN2CCCC[C@@H]2[C@H]1c1ccc(Cl)c(Cl)c1	4.12 nM	98.8 nM	199 nM		48	24	2			
O=C1CCN2CCCC[C@@H]2[C@H]1c1ccccc1 (relative stereo)	908 nM	4030 nM		12400 nM	> 11	4.4	> 2.5	52%	5%	

SMILES	Ki [1]	Ki [2]	Ki [3]	IC50 [4]	Selectivity ratio [5]	Selectivity ratio [6]	Selectivity ratio [7]	inhibition [8]	inhibition [9]	inhibition [10]
O=C1CCN2CCCC[C@@H]2[C@H]1c1ccc(Cl)c(Cl)c1 (relative stereo)	14 nM	280 nM			710	20	36		54%	
Clc1ccc([C@H]2CCCN3CCCC[C@H]23)cc1Cl (relative stereo)	3.39 nM	28.4 nM	121 nM	11 nM	36	8.4	4.3			
c1ccc([C@H]2CCCN3CCCC[C@H]23)cc1 (relative stereo)	76.2 nM	138 nM	5140 nM	244 nM	67	1.8	37			
CC[C@@H]1CCN2CCCC[C@@H]2[C@H]1c1ccccc1	27.6 nM	411 nM	2390 nM		87	15	5.8		80%	
OC[C@H](c1ccc(Cl)c(Cl)c1)[C@H]1CCCCN1 (relative stereo)	3.91 nM		276 nM	22.5 nM	71				94.6%	
Clc1ccc([C@@H]2CCCN3CCCC[C@H]23)cc1Cl (relative stereo)	34.6 nM	160 nM	102 nM	87.6 nM	3	4.6	0.64			
COC(=O)[C@H](c1ccccc1Cl)[C@H]1CCCCN1	1740 nM			2660 nM	> 5.7				22.2%	
OC[C@H](c1ccccc1)[C@H]1CCCCN1 (relative stereo)	406 nM			1520 nM	> 25				31%	
CC[C@@]1(O)CCN2CCCC[C@@H]2[C@H]1c1ccccc1	175 nM	1520 nM			> 57	8.69	> 6.6		19%	
O=C1CC[C@H](c2ccccc2)[C@H]2CCCCN12			3550 nM	8490 nM	0.54	> 0.76	< 0.7	11%		
CCN1CCCC[C@@H]1[C@H](CO)c1ccccc1 (relative stereo)	2100 nM			10400 nM	> 4.8				16.2%	
c1ccc(CC2CCCCN2)cc1 (stereo not given)	6360 nM			8800 nM	> 1.6				22%	36%
Clc1ccccc1[C@H]1CCCN2CCCC[C@H]12 (relative stereo)	480 nM	2750 nM	1840 nM	1260 nM	3.8	5.7	0.67	58%		
O[C@H]1CCN2CCCC[C@@H]2[C@H]1c1ccc(Cl)c(Cl)c1	2.46 nM	27.9 nM	168 nM		68	11	6			
CCN1CCCC[C@@H]1[C@H](C)c1ccccc1 (relative stereo)	7610 nM			7960 nM	> 1.3	> 0.66		8.3%	11%	
